≈ marks a conversion by molar mass, not a printed value. Blank lines part the entries; values can stand above or below the compound they belong to. Calls of active or inactive are those of the source. No cut-off for these calls is given here.
Key:
Enterococcus faecium [1] = test: Antibacterial activity against Enterococcus faecium HM965 incubated for 18 to 20 hrs under aerobic condition by CLSI protocol based broth microdilution assay; assay type: functional; details: time hrs 18-20
Method in brief: (§1)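 Broth microdilution per CLSI. Strains grown aerobically overnight on trypticase soy agar at 37 °C. Inoculum set to 0.5 McFarland, diluted in trypticase soy broth to about 5 × 10⁵ CFU/mL. Agents serially diluted, plates incubated aerobically at 37 °C for 18–20 h. MIC is the lowest concentration with no visible growth. Compound stocks 10 mg/mL in DMSO.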

Enterococcus faecium [2] = test: Antibacterial activity against Enterococcus faecium HM968 incubated for 18 to 20 hrs under aerobic condition by CLSI protocol based broth microdilution assay; assay type: functional; details: time hrs 18-20; method in brief: as §1
Enterococcus faecium [3] = test: Antibacterial activity against Enterococcus faecium NR-28978 incubated for 18 to 20 hrs under aerobic condition by CLSI protocol based broth microdilution assay; assay type: functional; details: time hrs 18-20; method in brief: as §1
Enterococcus faecium [4] = test: Antibacterial activity against Enterococcus faecium NR-31903 incubated for 18 to 20 hrs under aerobic condition by CLSI protocol based broth microdilution assay; assay type: functional; details: time hrs 18-20; method in brief: as §1
Enterococcus faecium [5] = test: Antibacterial activity against Enterococcus faecium NR-32065 incubated for 18 to 20 hrs under aerobic condition by CLSI protocol based broth microdilution assay; assay type: functional; details: time hrs 18-20; method in brief: as §1
Enterococcus faecium [6] = test: Antibacterial activity against Enterococcus faecium NR-31914 incubated for 18 to 20 hrs under aerobic condition by CLSI protocol based broth microdilution assay; assay type: functional; details: time hrs 18-20; method in brief: as §1
Enterococcus faecium [7] = test: Antibacterial activity against Enterococcus faecium NR-31916 incubated for 18 to 20 hrs under aerobic condition by CLSI protocol based broth microdilution assay; assay type: functional; details: time hrs 18-20; method in brief: as §1
Enterococcus faecium [8] = test: Antibacterial activity against Enterococcus faecium NR-32052 incubated for 18 to 20 hrs under aerobic condition by CLSI protocol based broth microdilution assay; assay type: functional; details: time hrs 18-20; method in brief: as §1
Enterococcus faecium [9] = test: Antibacterial activity against Enterococcus faecium NR-31971 incubated for 18 to 20 hrs under aerobic condition by CLSI protocol based broth microdilution assay; assay type: functional; details: time hrs 18-20; method in brief: as §1
Enterococcus faecalis [10] = test: Antibacterial activity against Enterococcus faecalis HM-335 incubated for 18 to 20 hrs under aerobic condition by CLSI protocol based broth microdilution assay; assay type: functional; details: time hrs 18-20; method in brief: as §1
Enterococcus faecalis [11] = test: Antibacterial activity against Enterococcus faecalis HM-334 incubated for 18 to 20 hrs under aerobic condition by CLSI protocol based broth microdilution assay; assay type: functional; details: time hrs 18-20; method in brief: as §1
Enterococcus faecalis [12] = test: Antibacterial activity against Enterococcus faecalis NR-31975 incubated for 18 to 20 hrs under aerobic condition by CLSI protocol based broth microdilution assay; assay type: functional, organism-based; details: time hrs 18-20; method in brief: as §1
Enterococcus faecalis [13] = test: Antibacterial activity against Enterococcus faecalis NR-31970 incubated for 18 to 20 hrs under aerobic condition by CLSI protocol based broth microdilution assay; assay type: functional, organism-based; details: time hrs 18-20; method in brief: as §1
Caco-2 = test: Cytotoxicity against human Caco2 cells at 128 ug/ml incubated for 2 hrs by MTS assay; assay type: cell-based; details: caco-2, 2 h, dose 128 µg/ml
Method in brief: (§2)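 Caco-2 cells maintained in DMEM with 10% FBS, non-essential amino acids and penicillin-streptomycin at 37 °C, 5% CO₂. Compound exposure for 2 h in serum-free medium at several concentrations; DMSO-matched controls. Viability expressed relative to DMSO controls (mean ± SD), and CC₅₀ derived.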

[14] = Cytotoxicity against human Caco2 cells incubated for 2 hrs by MTS assay; assay type: cell-based; details: Caco-2 cells; method in brief: as §2
Enterococcus faecium [15] = test: Inhibition of carbonic anhydrase in Enterococcus faecium ATCC 700221 assessed as antibacterial activity incubated for 18 to 20 hrs in presence of ambient air by CLSI protocol based broth microdilution assay; details: time hrs 18-20
Method in brief: (§3)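 CLSI broth microdilution: inoculum about 5 × 10⁵ CFU/mL in trypticase soy broth with serial dilutions of agents. Paired plates incubated at 37 °C for 18–20 h, one set in ambient air ("normal"), the other under 5% CO₂. MIC is the lowest concentration completely inhibiting visible growth.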

Enterococcus faecium [16] = test: Inhibition of carbonic anhydrase in Enterococcus faecium ATCC 700221 assessed as antibacterial activity incubated for 18 to 20 hrs in presence of 5% CO2 by CLSI protocol based broth microdilution assay; details: time hrs 18-20; method in brief: as §3
Enterococcus faecium [17] = test: Antibacterial activity against Enterococcus faecium NR-31972 incubated for 18 to 20 hrs under aerobic condition by CLSI protocol based broth microdilution assay; assay type: functional; details: time hrs 18-20; method in brief: as §1

Compound: NS(=O)(=O)c1nnc(NCc2ccccc2)s1
MIC (Enterococcus faecium [1]): > 64 µg/mL

Compound: NS(=O)(=O)c1nnc(NC(=O)CN2CCCCC2)s1
MIC (Enterococcus faecium [1]): 1 µg/mL (≈ 3.27 µM)

Compound: NS(=O)(=O)c1nnc(NC(=O)c2ccccc2)s1
MIC (Enterococcus faecium [1]): 2 µg/mL (≈ 7.03 µM)

Compound: CC(=O)Nc1nnc(S(C)(=O)=O)s1
MIC (Enterococcus faecium [1]): > 64 µg/mL

Compound: CC(C)C(=O)Nc1nnc(S(N)(=O)=O)s1
MIC (Enterococcus faecium [1]): 1 µg/mL (≈ 4 µM)
inhibition (Enterococcus faecium [15]): Active
inhibition (Enterococcus faecium [16]): inactive

Compound: CC(=O)Nc1ncc(S(N)(=O)=O)s1
MIC (Enterococcus faecium [1]): > 64 µg/mL

Compound: NS(=O)(=O)c1nnc(NC(=O)C2CC2)s1
MIC (Enterococcus faecium [1]): 2 µg/mL (≈ 8.06 µM)
Activity (Enterococcus faecalis [12]): Active
Activity (Enterococcus faecalis [13]): Active

Stronger by MIC (Enterococcus faecium [1]), values ahead:

MIC (Enterococcus faecium [1]): 0.5 µg/mL (≈ 2 µM)
inhibition (Enterococcus faecium [15]): Active
inhibition (Enterococcus faecium [16]): inactive
Compound: CCCC(=O)Nc1nnc(S(N)(=O)=O)s1

MIC (Enterococcus faecium [1]): 0.5 µg/mL (≈ 1.91 µM)
inhibition (Enterococcus faecium [15]): Active
inhibition (Enterococcus faecium [16]): inactive
Compound: NS(=O)(=O)c1nnc(NC(=O)C2CCC2)s1
Activity (Enterococcus faecalis [12]): Active
Activity (Enterococcus faecalis [13]): Active

MIC (Enterococcus faecium [1]): 0.25 µg/mL (≈ 0.821 µM)
Compound: CC1CCC(C(=O)Nc2nnc(S(N)(=O)=O)s2)CC1 (stereo not drawn)

MIC (Enterococcus faecium [1]): 0.25 µg/mL (≈ 0.905 µM)
MIC (Enterococcus faecium [2]): 0.5 µg/mL (≈ 1.81 µM)
MIC (Enterococcus faecium [3]): 0.5 µg/mL (≈ 1.81 µM)
MIC (Enterococcus faecium [4]): 0.5 µg/mL (≈ 1.81 µM)
MIC (Enterococcus faecium [5]): 0.5 µg/mL (≈ 1.81 µM)
MIC (Enterococcus faecium [6]): 0.5 µg/mL (≈ 1.81 µM)
MIC (Enterococcus faecium [7]): 0.5 µg/mL (≈ 1.81 µM)
MIC (Enterococcus faecium [8]): 0.5 µg/mL (≈ 1.81 µM)
MIC (Enterococcus faecium [9]): 1 µg/mL (≈ 3.62 µM)
MIC (Enterococcus faecalis [10]): 0.5 µg/mL (≈ 1.81 µM)
MIC (Enterococcus faecalis [11]): 0.5 µg/mL (≈ 1.81 µM)
inhibition (Enterococcus faecium [15]): Active
inhibition (Enterococcus faecium [16]): inactive
MIC (Enterococcus faecium [17]): 1 µg/mL (≈ 3.62 µM)
Compound: NS(=O)(=O)c1nnc(NC(=O)C2CCCC2)s1
Activity (Enterococcus faecalis [12]): Active
Activity (Enterococcus faecalis [13]): Active
Activity (Caco-2): Non-Toxic
CC50 at 2 h [14]: > 128 µg/mL

MIC (Enterococcus faecium [1]): 0.25 µg/mL (≈ 0.821 µM)
Compound: CC1(C(=O)Nc2nnc(S(N)(=O)=O)s2)CCCCC1

MIC (Enterococcus faecium [1]): 0.06 µg/mL (≈ 0.207 µM)
MIC (Enterococcus faecium [2]): 0.06 µg/mL (≈ 0.207 µM)
MIC (Enterococcus faecium [3]): 0.125 µg/mL (≈ 0.43 µM)
MIC (Enterococcus faecium [4]): 0.125 µg/mL (≈ 0.43 µM)
MIC (Enterococcus faecium [5]): 0.015 µg/mL (≈ 0.0517 µM)
MIC (Enterococcus faecium [6]): 0.125 µg/mL (≈ 0.43 µM)
MIC (Enterococcus faecium [7]): 0.015 µg/mL (≈ 0.0517 µM)
MIC (Enterococcus faecium [8]): 0.06 µg/mL (≈ 0.207 µM)
MIC (Enterococcus faecium [9]): 0.06 µg/mL (≈ 0.207 µM)
MIC (Enterococcus faecalis [10]): 0.03 µg/mL (≈ 0.103 µM)
MIC (Enterococcus faecalis [11]): 0.03 µg/mL (≈ 0.103 µM)
inhibition (Enterococcus faecium [15]): Active
inhibition (Enterococcus faecium [16]): inactive
MIC (Enterococcus faecium [17]): 0.03 µg/mL (≈ 0.103 µM)
Compound: NS(=O)(=O)c1nnc(NC(=O)CC2CCCC2)s1
Activity (Enterococcus faecalis [12]): Active
Activity (Enterococcus faecalis [13]): Active
Activity (Caco-2): Non-Toxic
CC50 at 2 h [14]: > 128 µg/mL

MIC (Enterococcus faecium [1]): 0.06 µg/mL (≈ 0.197 µM)
MIC (Enterococcus faecium [2]): 0.06 µg/mL (≈ 0.197 µM)
MIC (Enterococcus faecium [3]): 0.125 µg/mL (≈ 0.411 µM)
MIC (Enterococcus faecium [4]): 0.03 µg/mL (≈ 0.0986 µM)
MIC (Enterococcus faecium [5]): 0.06 µg/mL (≈ 0.197 µM)
MIC (Enterococcus faecium [6]): 0.06 µg/mL (≈ 0.197 µM)
MIC (Enterococcus faecium [7]): 0.03 µg/mL (≈ 0.0986 µM)
MIC (Enterococcus faecium [8]): 0.06 µg/mL (≈ 0.197 µM)
MIC (Enterococcus faecium [9]): 0.03 µg/mL (≈ 0.0986 µM)
MIC (Enterococcus faecalis [10]): 0.06 µg/mL (≈ 0.197 µM)
MIC (Enterococcus faecalis [11]): 0.015 µg/mL (≈ 0.0493 µM)
inhibition (Enterococcus faecium [15]): Active
inhibition (Enterococcus faecium [16]): inactive
MIC (Enterococcus faecium [17]): 0.03 µg/mL (≈ 0.0986 µM)
Compound: NS(=O)(=O)c1nnc(NC(=O)CCC2CCCC2)s1
Activity (Enterococcus faecalis [12]): Active
Activity (Enterococcus faecalis [13]): Active
Activity (Caco-2): Non-Toxic
CC50 at 2 h [14]: > 128 µg/mL

MIC (Enterococcus faecium [1]): 0.015 µg/mL (≈ 0.0513 µM)
MIC (Enterococcus faecium [2]): 0.015 µg/mL (≈ 0.0513 µM)
MIC (Enterococcus faecium [3]): 0.06 µg/mL (≈ 0.205 µM)
MIC (Enterococcus faecium [4]): 0.03 µg/mL (≈ 0.103 µM)
MIC (Enterococcus faecium [5]): 0.03 µg/mL (≈ 0.103 µM)
MIC (Enterococcus faecium [6]): 0.03 µg/mL (≈ 0.103 µM)
MIC (Enterococcus faecium [7]): 0.06 µg/mL (≈ 0.205 µM)
MIC (Enterococcus faecium [8]): 0.03 µg/mL (≈ 0.103 µM)
MIC (Enterococcus faecium [9]): 0.03 µg/mL (≈ 0.103 µM)
MIC (Enterococcus faecalis [10]): 0.015 µg/mL (≈ 0.0513 µM)
MIC (Enterococcus faecalis [11]): 0.015 µg/mL (≈ 0.0513 µM)
inhibition (Enterococcus faecium [15]): Active
inhibition (Enterococcus faecium [16]): inactive
MIC (Enterococcus faecium [17]): 0.03 µg/mL (≈ 0.103 µM)
Compound: CCCCCCC(=O)Nc1nnc(S(N)(=O)=O)s1
Activity (Enterococcus faecalis [12]): Active
Activity (Enterococcus faecalis [13]): Active
Activity (Caco-2): Non-Toxic
CC50 at 2 h [14]: > 128 µg/mL

From ChEMBL document CHEMBL4725360, “Optimization of Acetazolamide-Based Scaffold as Potent Inhibitors of Vancomycin-Resistant Enterococcus” (J Med Chem, 2020)
